Laboratory results: ChEMBL document CHEMBL4680304, “Synthesis and evaluation of new phenyl acrylamide derivatives as potent non-nucleoside anti-HBV agents” (Bioorg Med Chem, 2021)
pIC50: −log10 of the molar value.

Legend:
Hepatitis B virus [1] = test: Antiviral activity against HBV infected in human HepG2 2.2.15 cells assessed as decrease in extracellular viral DNA level at 0.8 uM measured after incubation of 6 days by RT-PCR analysis; format: functional; details: HepG2 2.2.15, 144 h, time 6 day
How it was run: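 HepG2 2.2.15 cells, which stably carry the HBV genome, were grown in DMEM with 10% FBS, penicillin/streptomycin and 0.38 mg/mL G418. They were seeded at 2×10^5/well and allowed to recover for 24 h. Cells were then exposed to 0.8 µM compound for 6 days, with medium changed every 2 days. HBV DNA was quantified by real-time PCR and expressed as % inhibition versus control.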

[2] = Cytotoxicity against human HepG2 2.2.15 cell line assessed as cell viability measured after 72 hrs by MTT assay; format: cell-based; details: HepG2 2.2.15 cells
How it was run: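 HepG2 2.2.15 cells were precultured for 24 h, then incubated with compound for 72 h. Viability was read as MTT absorbance at 490 nm relative to untreated cells on the same plate. CC50 is the concentration causing 50% cell death.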

Hepatitis B virus [3] = test: Antiviral activity against HBV infected in human HepG2 2.2.15 cells assessed as decrease in extracellular viral DNA level measured after incubation of 6 days by RT-PCR analysis; format: functional, organism-based; details: HepG2 2.2.15, 144 h
How it was run: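 Cells were HepG2 2.2.15 (stable HBV genome), seeded at 2×10^5/well and recovered for 24 h. Dose-dependent exposure to compound lasted 6 days, with medium replaced every 2 days. HBV DNA was measured by real-time PCR. IC50 is the concentration giving 50% inhibition of HBV DNA replication, reported as mean ± SD of triplicate experiments.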

Hepatitis B virus [4] = test: (§1) Antiviral activity against lamivudine/entecavir-resistant HBV rtL180M/rtM204V/rtT184L mutant infected in human HepG2 2.2.15 cells assessed as inhibition of viral DNA replication at 0.8 uM measured after incubation of 72 hrs by RT-PCR analysis relative to control; format: functional
How it was run: (§2)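 HepG2 cells (2 × 10^5/well) plated 24 h, then transiently transfected for 24 h with plasmid carrying full-genome HBV with rtL180M + rtM204V + rtT184L (wild-type genome in parallel). Washed with PBS, then given fresh medium with compound for 72 h. Intracellular HBV DNA replicative intermediates extracted and quantified by real-time PCR against the wild-type group.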

[5] = Selectivity index, ratio of CC50 for human HepG2 2.2.15 to IC50 of antiviral activity against HBV infected in human HepG2 2.2.15 cells assessed as decrease in extracellular viral DNA level measured after incubation of 6 days by RT-PCR analysis; format: toxicity, cell-based; details: time 6 day, read-out: Selectivity Index
How it was run: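 SI was calculated as the CC50 in HepG2 2.2.15 cells (72 h MTT) divided by the IC50 for HBV DNA inhibition. That IC50 came from HepG2 2.2.15 cells treated for 6 days with medium changed every 2 days, with HBV DNA quantified by real-time PCR.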

[6] = as §1, with “Selectivity index, ratio of CC50 for human HepG2 2.2.15 to IC50 of Antiviral” for “Antiviral”, “replication” for “replication at 0.8 uM”; format: toxicity, cell-based; details: read-out: Selectivity Index
How it was run: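 SI is CC50 divided by IC50. CC50 comes from MTT on HepG2 2.2.15 cells, 72 h exposure, absorbance at 490 nm relative to untreated cells. IC50 comes from HepG2 cells transiently transfected with rtL180M + rtM204V + rtT184L HBV plasmid and treated 72 h, with DNA replicative intermediates measured by real-time PCR, triplicate experiments.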

Hepatitis B virus [7] = test: Antiviral activity against lamivudine/entecavir-resistant HBV rtL180M/rtM204V/rtT184L mutant infected in human HepG2 2.2.15 cells assessed as inhibition of viral DNA replication measured after incubation of 72 hrs by RT-PCR analysis; format: functional, organism-based; details: for pIC50: HepG2 2.2.15, 72 h
How it was run: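 HepG2 cells transiently transfected for 24 h with full-genome HBV plasmid carrying rtL180M + rtM204V + rtT184L, washed, then treated over a dose range for 72 h. HBV DNA replicative intermediates quantified by real-time PCR. IC50 is the concentration giving 50% inhibition of HBV DNA replication, as mean ± SD of triplicate experiments.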

Hepatitis B virus [8] = test: Antiviral activity against HBV infected in human HepG2 2.2.15 cells assessed as inhibition of pregenomic RNA expression at 1 uM measured after incubation of 6 by RT-PCR analysis relative to control; format: functional; details: HepG2 2.2.15, 144 h, read-out: INH, time 6 day
How it was run: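 HepG2 2.2.15 cells were seeded at 6×10^5/well in 6-well plates. They were incubated with 1 µM compound for 6 days. Total cellular RNA was then extracted and pgRNA copies/mL were measured by real-time PCR, giving % inhibition relative to untreated control.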

Hepatitis B virus [9] = test: Antiviral activity against lamivudine/entecavir-resistant HBV rtL180M/rtM204V/rtT184L mutant infected in human HepG2 2.2.15 cells assessed as inhibition of viral DNA replication at 100 uM measured after incubation of 72 hrs by RT-PCR analysis relative to control; format: functional; how it was run: as §2
Hepatitis B virus [10] = test: Antiviral activity against wild type HBV infected in human […] cells assessed as inhibition of viral DNA replication at 100 uM measured after incubation of 72 hrs by RT-PCR analysis relative to control; format: functional, HepG2 2.2.15
How it was run: (§3)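 Parental HepG2 cells were plated at 2×10^5/well. After 24 h they were transiently transfected for 24 h with a full-length wild-type HBV genome plasmid, then washed with PBS. Cells were then treated for 72 h in fresh medium: entecavir 10 µM, lamivudine 100 µM. Intracellular HBV DNA replicative intermediates were quantified by real-time PCR.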

Hepatitis B virus [11] = test: Antiviral activity against wild type HBV infected in human […] cells assessed as inhibition of viral DNA replication at 10 uM measured after incubation of 72 hrs by RT-PCR analysis relative to control; format: functional, HepG2 2.2.15; how it was run: as §3
Hepatitis B virus [12] = test: Antiviral activity against lamivudine/entecavir-resistant HBV rtL180M/rtM204V/rtT184L mutant infected in human HepG2 2.2.15 cells assessed as inhibition of viral DNA replication at 10 uM measured after incubation of 72 hrs by RT-PCR analysis relative to control; format: functional; how it was run: as §2

SMILES	inhibition at 0.8 µM (Hepatitis B virus [1]) [%]	CC50 at 72 h [2] [µM]	further results
O=C(N[C@H](CO)Cc1ccccc1)/C(NC(=O)c1ccc(Cl)cc1Cl)=C(/Br)c1ccccc1	88	> 100	pIC50 (Hepatitis B virus [3]): 6.72; inhibition at 0.8 µM (Hepatitis B virus [4]): 87%; selectivity ratio at 144 h [5]: > 526; selectivity ratio at 72 h [6]: > 556; inhibition (Hepatitis B virus [7]): Dose-dependent effect; pIC50 (Hepatitis B virus [7]): 6.74; inhibition at 1 µM (Hepatitis B virus [8]): 63.1%
Cc1ccccc1C(=O)N/C(C(=O)N[C@H](CO)Cc1ccccc1)=C(\Br)c1ccccc1	5.75	> 100	–
O=C(N[C@H](CO)Cc1ccccc1)/C(NC(=O)c1cccc(Cl)c1)=C(/Br)c1ccccc1	5.36	> 100	–
O=C(N[C@H](CO)Cc1ccccc1)/C(NC(=O)c1cccc(F)c1)=C(/Br)c1ccccc1	9.07	> 100	–
O=C(N[C@H](CO)Cc1ccccc1)/C(NC(=O)c1ccccc1)=C(/Br)c1cccc(Br)c1	14.4	> 100	–
O=C(N[C@H](CO)Cc1ccccc1)/C(NC(=O)c1ccccc1Br)=C(/Br)c1ccccc1	17.2	> 100	–
Nc1ccn([C@@H]2CS[C@H](CO)O2)c(=O)n1 [LAMIVUDINE]	86.2	> 100	inhibition at 100 µM (Hepatitis B virus [9]): 18.6%; pIC50 (Hepatitis B virus [3]): 7.51; inhibition at 100 µM (Hepatitis B virus [10]): 90%; selectivity ratio at 144 h [5]: > 1000; pIC50 (Hepatitis B virus [7]): < 4.00; inhibition at 1 µM (Hepatitis B virus [8]): 0.26%
Cc1ccc(C(=O)N/C(C(=O)N[C@H](CO)Cc2ccccc2)=C(\Br)c2ccccc2)cc1	47.4	> 100	–
O=C(N[C@H](CO)Cc1ccccc1)/C(NC(=O)c1ccc(F)c(F)c1)=C(/Br)c1ccccc1	73.7	> 100	pIC50 (Hepatitis B virus [3]): 6.32; selectivity ratio at 144 h [5]: > 208
O=C(N[C@H](CO)Cc1ccccc1)/C(NC(=O)c1ccc(Br)cc1)=C(/Br)c1ccccc1	43	> 100	–
COc1cccc(/C(Br)=C(/NC(=O)c2ccccc2)C(=O)N[C@H](CO)Cc2ccccc2)c1	48.9	> 100	–
Cc1cc(F)ccc1C(=O)N/C(C(=O)N[C@H](CO)Cc1ccccc1)=C(\Br)c1ccccc1	83.2	> 100	pIC50 (Hepatitis B virus [3]): 6.48; selectivity ratio at 144 h [5]: > 303
O=C(N[C@H](CO)Cc1ccccc1)/C(NC(=O)c1ccc(F)cc1Cl)=C(/Br)c1ccccc1	56.1	> 100	–
O=C(N[C@H](CO)Cc1ccccc1)/C(NC(=O)c1ccc(F)cc1F)=C(/Br)c1ccccc1	58.1	> 100	–
CCN(CC)CCOc1cccc(/C(Br)=C(/NC(=O)c2ccccc2)C(=O)N[C@H](CO)Cc2ccccc2)c1	56.5	83.6	–
Cc1cccc(C(=O)N/C(C(=O)N[C@H](CO)Cc2ccccc2)=C(\Br)c2ccccc2)c1	2.94	> 100	–
O=C(N[C@H](CO)Cc1ccccc1)/C(NC(=O)c1ccccc1)=C(/Br)c1cccc(C(F)(F)F)c1	23.1	> 100	–
O=C(N[C@H](CO)Cc1ccccc1)/C(NC(=O)c1ccccc1)=C(/Br)c1cccc(O)c1	29.6	99.5	–

SMILES	inhibition at 0.8 µM (Hepatitis B virus [1]) [%]	CC50 at 72 h [2] [µM]	further results
O=C(N[C@H](CO)Cc1ccccc1)/C(NC(=O)c1ccccc1Cl)=C(/Br)c1ccccc1	13.9	> 100	–
Cc1cccc(/C(Br)=C(/NC(=O)c2ccccc2)C(=O)N[C@H](CO)Cc2ccccc2)c1	57.3	> 100	–
CN(C)CCOc1cccc(/C(Br)=C(/NC(=O)c2ccccc2)C(=O)N[C@H](CO)Cc2ccccc2)c1	58.4	94.7	–
CC(=O)Oc1cccc(/C(Br)=C(/NC(=O)c2ccccc2)C(=O)N[C@H](CO)Cc2ccccc2)c1	32.4	> 100	–
O=C(N[C@H](CO)Cc1ccccc1)/C(NC(=O)c1ccccc1F)=C(/Br)c1ccccc1	33.6	> 100	–
O=C(N[C@H](CO)Cc1ccccc1)/C(NC(=O)c1cc(Cl)cc(Cl)c1)=C(/Br)c1ccccc1	83.8	> 100	pIC50 (Hepatitis B virus [3]): 6.57; selectivity ratio at 144 h [5]: > 370
O=C(N[C@H](CO)Cc1ccccc1)/C(NC(=O)c1ccccc1)=C(/Br)c1cccc(F)c1	42.6	> 100	–
O=C(N[C@H](CO)Cc1ccccc1)/C(NC(=O)c1cccc(Br)c1)=C(/Br)c1ccccc1	2.48	> 100	–
O=C(N[C@H](CO)Cc1ccccc1)/C(NC(=O)c1ccccc1)=C(/Br)c1cccc([N+](=O)[O-])c1	2.28	93.7	–
CN(C)CCCOc1cccc(/C(Br)=C(/NC(=O)c2ccccc2)C(=O)N[C@H](CO)Cc2ccccc2)c1	37.7	85.6	–
COc1ccc(C(=O)N/C(C(=O)N[C@H](CO)Cc2ccccc2)=C(\Br)c2ccccc2)cc1	6.25	> 100	–
C=C1[C@H](CO)[C@@H](O)C[C@@H]1n1cnc2c(=O)[nH]c(N)nc21 [ENTECAVIR]	–	–	inhibition at 10 µM (Hepatitis B virus [11]): 96.8%; inhibition at 10 µM (Hepatitis B virus [12]): 20.7%
O=C(N[C@H](CO)Cc1ccccc1)/C(NC(=O)c1ccccc1)=C(/Br)c1cccc(Cl)c1	48.2	> 100	–
COc1cccc(C(=O)N/C(C(=O)N[C@H](CO)Cc2ccccc2)=C(\Br)c2ccccc2)c1	4.89	> 100	–
O=C(N[C@H](CO)Cc1ccccc1)/C(NC(=O)c1ccc(Cl)cc1)=C(/Br)c1ccccc1	70.7	> 100	pIC50 (Hepatitis B virus [3]): 6.37; selectivity ratio at 144 h [5]: > 232
COc1ccccc1C(=O)N/C(C(=O)N[C@H](CO)Cc1ccccc1)=C(\Br)c1ccccc1	11.9	> 100	–
O=C(N[C@H](CO)Cc1ccccc1)/C(NC(=O)c1ccc(F)cc1)=C(/Br)c1ccccc1	74.9	> 100	pIC50 (Hepatitis B virus [3]): 6.42; inhibition at 0.8 µM (Hepatitis B virus [4]): 72.9%; selectivity ratio at 144 h [5]: > 263; selectivity ratio at 72 h [6]: > 232; inhibition (Hepatitis B virus [7]): Dose-dependent effect; pIC50 (Hepatitis B virus [7]): 6.37
